Blank lines part the entries; values can stand above or below the molecule they belong to. The source made the active and inactive calls. The rule behind the calls is not given here.
What was measured:
[1] = Binding affinity to low-affinity binding site of rat alpha-1-acid glycoprotein at 20 degC by surface plasmon resonance assay; format: ADME
Outline: (§1)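 Cross-serial dilutions, top 250 μM. Reference-subtracted, solvent-corrected, double-referenced responses at the end of association plotted against concentration and fitted to single- or two-site equilibrium models.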

[2] = Binding affinity to low-affinity site of human alpha-1-acid glycoprotein at 20 degC by surface plasmon resonance assay; format: ADME; outline: as §1
[3] = Binding affinity to human alpha-1-acid glycoprotein at 25 degC; format: ADME
[4] = molecular target: T1, Albumin (Rattus norvegicus, UniProt P02770); assay: Binding affinity to rat serum albumin at 500 uM at 37 degC by surface plasmon resonance assay; format: ADME; settings: isolated protein
[5] = molecular target: T2, Albumin (Homo sapiens, UniProt P02768); assay: Binding affinity to human serum albumin at 500 uM at 20 degC by surface plasmon resonance assay; format: ADME; settings: isolated protein
[6] = Binding affinity to high-affinity binding site of rat alpha-1-acid glycoprotein at 20 degC by surface plasmon resonance assay; format: ADME; outline: as §1
[7] = molecular target: T2, Albumin; assay: Binding affinity to human serum albumin at 500 uM at 37 degC by surface plasmon resonance assay; format: ADME; settings: isolated protein
[8] = molecular target: T1, Albumin; assay: Binding affinity to rat serum albumin at 500 uM at 20 degC by surface plasmon resonance assay; format: ADME; settings: isolated protein
[9] = Binding affinity to human alpha-1-acid glycoprotein at 20 degC by isothermal titration calorimetry analysis; format: ADME
Outline: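 ITC at 20 °C. Human (300 μM) or rat (100 μM) AAG dialysed overnight at 4 °C into 50 mM HEPES pH 7.2, 150 mM NaCl, 0.005% Tween-20, 5% DMSO. Heats corrected with buffer controls and fitted to a one-site model.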

[10] = Binding affinity to high-affinity site of human alpha-1-acid glycoprotein at 20 degC by surface plasmon resonance assay; format: ADME; outline: as §1
[11] = molecular target: Sonic hedgehog protein (Homo sapiens) (UniProt Q15465); assay: Inhibition of human SHH pathway in mouse S12 cells assessed as GLI-mediated transcriptional activity at 3 uM after 48 hrs by luciferase reporter gene assay in presence of 5 mg/mL human alpha-1-acid glycoprotein; format: cell-based
Outline: (§2)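 Mouse C3H10T1/2-derived S12 cells carrying a stably integrated GLI-luciferase reporter. Grown in high-glucose DMEM with 10% FBS, replated, then switched to 0.5% FBS to induce cilia. Shh, human AAG (0, 0.5, 1 or 5 mg/mL) and compound added. Luciferase (Dual-Glo) read after 48 h. Mean of four experiments ±SD.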

[12] = Binding affinity to human alpha-1-acid glycoprotein at 37 degC by surface plasmon resonance assay; format: ADME; outline: as §1
[13] = Binding affinity to 100 uM of human alpha-1-acid glycoprotein in at 5 uM after 6 hrs by equilibrium dialysis method; format: ADME; settings: isolated protein
Outline: (§3)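 [14C]-labelled plus unlabelled drug added to human AAG at 0.5, 1 or 5 mg/mL to give 5, 25 or 75 μM drug. Dialysed against 0.133 M isotonic phosphate buffer, 6 h, 37 °C, 5% CO2. Scintillation counting of both sides gives % free (buffer/protein side ×100) and % bound. High-affinity KD from a two-site fit of bound vs free, Bmax1 fixed at the AAG concentration.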

[14] = molecular target: T1, Albumin; assay: Binding affinity to rat serum albumin at 37 degC by surface plasmon resonance assay
[15] = Binding affinity to 10 uM of human alpha-1-acid glycoprotein in at 25 uM after 6 hrs by equilibrium dialysis method; format: ADME; settings: isolated protein; outline: as §3
[16] = Binding affinity to […] uM of human alpha-1-acid glycoprotein in at 25 uM after 6 hrs by equilibrium dialysis method; format: ADME; settings: isolated protein
[17] = Binding affinity to 10 uM of human alpha-1-acid glycoprotein in at 5 uM after 6 hrs by equilibrium dialysis method; format: ADME; settings: isolated protein; outline: as §3
[18] = molecular target: T1, Albumin; assay: Binding affinity to low-affinity binding site of rat serum albumin at 20 degC by surface plasmon resonance assay
[19] = Binding affinity to […] uM of human alpha-1-acid glycoprotein in at 5 uM after 6 hrs by equilibrium dialysis method; format: ADME; settings: isolated protein
[20] = Binding affinity to 10 uM of human alpha-1-acid glycoprotein in at 75 uM after 6 hrs by equilibrium dialysis method; format: ADME; settings: isolated protein; outline: as §3
[21] = Binding affinity to […] uM of human alpha-1-acid glycoprotein in at 75 uM after 6 hrs by equilibrium dialysis method; format: ADME; settings: isolated protein
[22] = Binding affinity to 100 uM of human alpha-1-acid glycoprotein in at 25 uM after 6 hrs by equilibrium dialysis method; format: ADME; settings: isolated protein; outline: as §3
[23] = Binding affinity to 100 uM of human alpha-1-acid glycoprotein in at 75 uM after 6 hrs by equilibrium dialysis method; format: ADME; settings: isolated protein; outline: as §3
[24] = Binding affinity human alpha-1-acid glycoprotein in after 6 hrs by equilibrium dialysis method; format: ADME; outline: as §3
[25] = molecular target: T1, Albumin; assay: Binding affinity to high-affinity binding site of rat serum albumin at 20 degC by surface plasmon resonance assay
[26] = molecular target: Sonic hedgehog protein (Homo sapiens) (UniProt Q15465); assay: Inhibition of human SHH pathway in mouse S12 cells assessed as GLI-mediated transcriptional activity after 48 hrs by luciferase reporter gene assay in presence of 1 mg/mL human alpha-1-acid glycoprotein; format: cell-based; outline: as §2
[27] = Binding affinity to rat alpha-1-acid glycoprotein at 250 uM at 37 degC by surface plasmon resonance assay; format: ADME; outline: as §1
[28] = Binding affinity to rat alpha-1-acid glycoprotein at 500 uM at 20 degC by surface plasmon resonance assay; format: ADME
Outline: (§4)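 Compounds were diluted from 10 mM DMSO stocks into 50 mM Hepes pH 7.2, 150 mM NaCl, 0.005% Tween-20, 5% DMSO, in cross-serial dilutions. Responses at the end of association were double-referenced, solvent-corrected and fit to single- or two-site equilibrium models for KD.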

[29] = Binding affinity to rat alpha-1-acid glycoprotein at 500 uM at 37 degC by surface plasmon resonance assay; format: ADME; outline: as §4
[30] = Binding affinity to human alpha-1-acid glycoprotein at 500 uM at 37 degC by surface plasmon resonance assay; format: ADME; outline: as §4
[31] = Binding affinity to human alpha-1-acid glycoprotein at 500 uM at 20 degC by surface plasmon resonance assay; format: ADME; outline: as §4

T1 sequence (P02770 whole entry): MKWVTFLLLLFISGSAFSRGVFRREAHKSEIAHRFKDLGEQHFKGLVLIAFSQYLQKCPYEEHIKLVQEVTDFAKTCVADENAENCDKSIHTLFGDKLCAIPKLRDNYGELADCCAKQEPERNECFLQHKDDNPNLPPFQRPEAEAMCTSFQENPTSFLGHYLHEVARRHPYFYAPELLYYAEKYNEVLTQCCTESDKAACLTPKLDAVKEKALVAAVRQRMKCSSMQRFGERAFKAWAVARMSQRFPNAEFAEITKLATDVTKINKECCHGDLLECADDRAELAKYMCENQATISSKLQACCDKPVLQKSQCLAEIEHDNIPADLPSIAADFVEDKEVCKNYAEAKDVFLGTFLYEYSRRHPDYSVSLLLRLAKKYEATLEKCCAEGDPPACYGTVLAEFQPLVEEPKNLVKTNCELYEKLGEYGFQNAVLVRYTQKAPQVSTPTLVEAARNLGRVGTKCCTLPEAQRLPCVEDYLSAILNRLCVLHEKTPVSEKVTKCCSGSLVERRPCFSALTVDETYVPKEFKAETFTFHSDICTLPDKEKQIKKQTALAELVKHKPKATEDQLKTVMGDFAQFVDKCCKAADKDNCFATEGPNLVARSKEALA
Chain of Sonic hedgehog protein (Homo sapiens) (Q15465 24-197 limits assumed): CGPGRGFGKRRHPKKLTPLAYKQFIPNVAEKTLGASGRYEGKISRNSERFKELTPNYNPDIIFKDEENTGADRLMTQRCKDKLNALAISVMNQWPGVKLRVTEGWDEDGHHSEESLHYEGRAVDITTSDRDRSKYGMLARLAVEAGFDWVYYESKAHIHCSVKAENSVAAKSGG
T2 sequence (P02768 whole entry): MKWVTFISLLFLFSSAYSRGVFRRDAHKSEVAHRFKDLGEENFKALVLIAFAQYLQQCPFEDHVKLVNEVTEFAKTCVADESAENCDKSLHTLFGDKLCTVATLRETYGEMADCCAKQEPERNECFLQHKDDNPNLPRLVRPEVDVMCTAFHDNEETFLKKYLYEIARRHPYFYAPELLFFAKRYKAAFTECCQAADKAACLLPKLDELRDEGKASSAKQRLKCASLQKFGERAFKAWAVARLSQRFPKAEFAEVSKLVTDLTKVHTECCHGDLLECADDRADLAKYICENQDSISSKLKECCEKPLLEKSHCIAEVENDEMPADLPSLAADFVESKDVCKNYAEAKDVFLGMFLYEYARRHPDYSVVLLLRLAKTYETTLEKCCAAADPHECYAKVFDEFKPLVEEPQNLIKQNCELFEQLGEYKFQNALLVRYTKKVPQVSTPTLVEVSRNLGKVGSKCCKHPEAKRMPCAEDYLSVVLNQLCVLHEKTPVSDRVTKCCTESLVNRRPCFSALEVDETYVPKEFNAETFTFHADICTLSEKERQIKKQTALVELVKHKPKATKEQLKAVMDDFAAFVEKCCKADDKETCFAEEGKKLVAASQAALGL

Kd [1]: 1700 µM | Kd [2]: 219 µM | Kd [3]: 8.3 µM | Activity [4]: Not Active | Activity [5]: Not Active | Kd [6]: 71 µM | Activity [7]: Not Active | Activity [8]: Not Active | Kd [9]: 7 µM | Kd [10]: 15.3 µM
Compound: C=CC1=C(C)/C(=C/C2=NC(=C\c3[nH]c(/C=C4\NC(=O)C(C)=C4C=C)c(C)c3CCC(=O)O)/C(CCC(=O)O)=C2C)NC1=O [BILIVERDIN]

Compound: CS(=O)(=O)c1ccc(C(=O)Nc2ccc(Cl)c(-c3ccccn3)c2)c(Cl)c1 [VISMODEGIB]
inhibition [11]: inactive | Kd [12]: 13 µM | Activity [13]: 98.8% | Kd [14]: 140 µM | Activity [15]: 70.4% | Activity [16]: 88.9% | Activity [17]: 96.5% | Kd [2]: 139 µM | Kd [18]: 5.8 µM | Activity [19]: 98.3% | Activity [20]: 41.1% | Activity [21]: 60% | Activity [22]: 98.7% | Kd [9]: 1.1 µM | Kd [10]: 3.7 µM | Activity [23]: 98.3% | Kd [24]: 1.5 µM | Kd [25]: 171 µM | inhibition [26]: Active | Activity [27]: Not Active

Compound: CC(=O)CC(c1ccccc1)c1c(O)c2ccccc2oc1=O (centres undefined) [WARFARIN]
Activity [28]: Not Active | Activity [29]: Not Active | Activity [30]: Not Active | Activity [31]: Not Active

From ChEMBL document CHEMBL1772967 (J Med Chem, 2011)
